Measured values as given in ChEMBL document CHEMBL5653631, “A Potent and Selective ULK1 Inhibitor Suppresses Autophagy and Sensitizes Cancer Cells to Nutrient Stress” (iScience, 2018).

Tests used:
[1] = target: Protein kinase C beta type (Homo sapiens) (UniProt P05771); assay: Inhibition of human recombinant PKCb at 40 nM in presence of ATP by radiometric assay relative to control
[2] = target: T1, Serine/threonine-protein kinase BRSK2 (Homo sapiens) (UniProt Q8IWQ3); assay: Inhibition of human recombinant BRSK2 at 40 nM in presence of ATP by radiometric assay relative to control
T1 sequence (whole entry): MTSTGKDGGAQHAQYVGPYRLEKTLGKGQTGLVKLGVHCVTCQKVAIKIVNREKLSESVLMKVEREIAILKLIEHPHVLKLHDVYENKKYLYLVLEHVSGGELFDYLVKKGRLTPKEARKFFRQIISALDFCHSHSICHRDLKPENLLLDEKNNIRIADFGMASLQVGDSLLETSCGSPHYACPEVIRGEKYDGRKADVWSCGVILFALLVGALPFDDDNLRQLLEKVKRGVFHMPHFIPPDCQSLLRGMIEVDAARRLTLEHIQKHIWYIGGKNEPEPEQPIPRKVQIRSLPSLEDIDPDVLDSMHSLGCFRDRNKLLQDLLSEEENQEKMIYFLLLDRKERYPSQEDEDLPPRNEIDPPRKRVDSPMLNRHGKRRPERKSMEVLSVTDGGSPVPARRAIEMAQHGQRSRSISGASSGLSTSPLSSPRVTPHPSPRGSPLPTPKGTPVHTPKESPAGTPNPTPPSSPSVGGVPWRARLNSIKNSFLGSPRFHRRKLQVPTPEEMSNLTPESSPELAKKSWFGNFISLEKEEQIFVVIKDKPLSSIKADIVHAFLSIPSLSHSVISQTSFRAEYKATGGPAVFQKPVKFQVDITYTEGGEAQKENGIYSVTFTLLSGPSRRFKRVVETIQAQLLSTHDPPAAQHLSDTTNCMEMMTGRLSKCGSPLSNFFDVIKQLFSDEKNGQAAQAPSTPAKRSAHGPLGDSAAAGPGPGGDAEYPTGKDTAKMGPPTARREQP
In short: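 Recombinant human kinase panel (327 kinases) run as radiometric activity assays, each kinase in duplicate at one compound concentration. Activity remaining expressed relative to vehicle control; percent inhibition taken as 100% minus % activity remaining.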

[3] = target: Calcium/calmodulin-dependent protein kinase type II subunit alpha (Homo sapiens) (UniProt Q9UQM7); assay: Inhibition of human recombinant CaMK2a at 15 nM related to control ULK1
[4] = target: T2, Serine/threonine-protein kinase Nek1 (Homo sapiens) (UniProt Q96PY6); assay: Inhibition of human recombinant NEK1 at 15 nM related to control ULK1
T2 sequence (whole entry): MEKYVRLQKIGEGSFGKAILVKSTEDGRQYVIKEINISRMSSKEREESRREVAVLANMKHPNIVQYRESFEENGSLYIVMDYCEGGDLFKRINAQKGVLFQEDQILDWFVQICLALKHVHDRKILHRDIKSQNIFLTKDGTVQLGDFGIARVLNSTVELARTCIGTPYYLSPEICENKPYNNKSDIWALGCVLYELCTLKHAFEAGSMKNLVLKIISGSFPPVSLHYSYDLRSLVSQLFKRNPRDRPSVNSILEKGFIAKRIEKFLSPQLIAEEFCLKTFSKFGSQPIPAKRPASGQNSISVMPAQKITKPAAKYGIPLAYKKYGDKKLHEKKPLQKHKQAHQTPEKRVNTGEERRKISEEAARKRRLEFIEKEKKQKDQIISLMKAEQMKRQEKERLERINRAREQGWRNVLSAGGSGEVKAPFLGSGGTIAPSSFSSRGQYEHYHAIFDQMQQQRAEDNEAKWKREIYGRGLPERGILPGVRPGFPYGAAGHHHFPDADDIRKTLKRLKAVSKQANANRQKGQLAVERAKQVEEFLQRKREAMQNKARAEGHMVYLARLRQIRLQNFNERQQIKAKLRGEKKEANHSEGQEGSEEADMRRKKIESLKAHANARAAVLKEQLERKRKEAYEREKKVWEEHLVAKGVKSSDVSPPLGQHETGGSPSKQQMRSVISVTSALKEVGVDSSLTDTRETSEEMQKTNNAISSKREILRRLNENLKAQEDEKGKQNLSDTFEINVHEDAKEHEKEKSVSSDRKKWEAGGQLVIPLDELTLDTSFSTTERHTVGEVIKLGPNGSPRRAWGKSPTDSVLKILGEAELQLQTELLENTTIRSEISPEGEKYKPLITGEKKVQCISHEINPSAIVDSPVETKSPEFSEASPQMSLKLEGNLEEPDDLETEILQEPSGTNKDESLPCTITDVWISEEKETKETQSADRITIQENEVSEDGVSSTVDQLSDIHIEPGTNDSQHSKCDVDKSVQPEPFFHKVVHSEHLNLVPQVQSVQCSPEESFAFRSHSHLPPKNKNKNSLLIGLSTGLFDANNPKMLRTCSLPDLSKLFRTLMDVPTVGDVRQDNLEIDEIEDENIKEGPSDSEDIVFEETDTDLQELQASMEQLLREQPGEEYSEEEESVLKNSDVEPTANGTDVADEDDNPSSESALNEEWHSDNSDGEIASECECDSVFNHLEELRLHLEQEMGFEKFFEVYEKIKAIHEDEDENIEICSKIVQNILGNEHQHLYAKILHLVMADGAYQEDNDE

[5] = target: Serine/threonine-protein kinase PLK2 (Homo sapiens) (UniProt Q9NYY3); assay: Inhibition of human recombinant PLK2 at 500 nM in presence of ATP by radiometric assay relative to control
Chain of Serine/threonine-protein kinase PLK2 (Homo sapiens) (Q9NYY3 whole entry, looked up): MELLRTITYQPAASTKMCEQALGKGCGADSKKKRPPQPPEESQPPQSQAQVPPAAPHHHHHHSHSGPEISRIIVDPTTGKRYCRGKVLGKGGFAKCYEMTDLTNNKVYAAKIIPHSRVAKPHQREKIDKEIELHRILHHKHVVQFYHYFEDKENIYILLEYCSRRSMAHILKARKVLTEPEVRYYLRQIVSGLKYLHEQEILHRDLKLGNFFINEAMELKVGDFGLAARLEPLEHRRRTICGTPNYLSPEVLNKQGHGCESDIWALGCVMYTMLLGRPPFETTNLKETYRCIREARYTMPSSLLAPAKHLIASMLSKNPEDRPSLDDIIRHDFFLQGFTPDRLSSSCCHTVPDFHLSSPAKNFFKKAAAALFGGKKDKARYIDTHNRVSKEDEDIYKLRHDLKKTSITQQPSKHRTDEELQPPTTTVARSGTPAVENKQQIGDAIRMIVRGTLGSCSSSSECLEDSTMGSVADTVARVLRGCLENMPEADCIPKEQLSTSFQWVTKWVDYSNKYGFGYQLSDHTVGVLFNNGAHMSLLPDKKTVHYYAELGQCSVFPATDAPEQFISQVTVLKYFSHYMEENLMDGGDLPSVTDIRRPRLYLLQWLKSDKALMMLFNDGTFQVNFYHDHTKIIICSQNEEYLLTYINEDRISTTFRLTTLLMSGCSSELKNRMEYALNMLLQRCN

Chain of Protein kinase C beta type (Homo sapiens) (P05771 2-671 limits assumed): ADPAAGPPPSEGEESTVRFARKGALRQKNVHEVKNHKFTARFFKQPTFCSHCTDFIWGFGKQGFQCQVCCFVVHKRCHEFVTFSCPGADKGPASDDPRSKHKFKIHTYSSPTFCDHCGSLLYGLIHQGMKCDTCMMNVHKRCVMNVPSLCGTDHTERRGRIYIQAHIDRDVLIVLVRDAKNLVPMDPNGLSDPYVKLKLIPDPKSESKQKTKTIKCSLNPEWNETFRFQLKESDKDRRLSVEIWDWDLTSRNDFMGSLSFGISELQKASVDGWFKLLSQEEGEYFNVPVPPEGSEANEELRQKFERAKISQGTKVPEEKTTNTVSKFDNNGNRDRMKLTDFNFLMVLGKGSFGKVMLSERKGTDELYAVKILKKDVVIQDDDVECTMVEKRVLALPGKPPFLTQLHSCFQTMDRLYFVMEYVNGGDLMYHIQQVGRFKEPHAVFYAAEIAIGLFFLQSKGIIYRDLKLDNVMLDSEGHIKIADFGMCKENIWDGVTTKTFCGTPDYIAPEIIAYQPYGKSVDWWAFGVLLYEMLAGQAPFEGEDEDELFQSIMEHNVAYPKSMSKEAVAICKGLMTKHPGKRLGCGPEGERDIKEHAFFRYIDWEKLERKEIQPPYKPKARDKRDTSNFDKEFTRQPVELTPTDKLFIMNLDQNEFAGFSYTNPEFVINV
Chain of Calcium/calmodulin-dependent protein kinase type II subunit alpha (Homo sapiens) (Q9UQM7 whole entry): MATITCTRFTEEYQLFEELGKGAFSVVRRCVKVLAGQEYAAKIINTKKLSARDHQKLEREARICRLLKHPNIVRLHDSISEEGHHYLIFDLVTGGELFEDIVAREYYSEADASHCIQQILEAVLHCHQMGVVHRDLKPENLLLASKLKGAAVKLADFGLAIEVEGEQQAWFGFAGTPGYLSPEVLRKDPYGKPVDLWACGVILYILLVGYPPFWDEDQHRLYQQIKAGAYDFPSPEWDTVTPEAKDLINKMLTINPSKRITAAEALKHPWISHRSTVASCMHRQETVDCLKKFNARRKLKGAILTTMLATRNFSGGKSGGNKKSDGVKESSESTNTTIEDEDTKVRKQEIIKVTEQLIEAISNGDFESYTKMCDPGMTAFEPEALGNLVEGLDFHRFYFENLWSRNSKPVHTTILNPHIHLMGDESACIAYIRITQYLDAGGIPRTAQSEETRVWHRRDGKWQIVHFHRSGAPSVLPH

O=C(N[C@@H](C1CC1)C(F)(F)F)c1cc(-c2cnn3cc(-c4ccc(F)cc4)cnc23)cs1
inhibition [1]: 3%
inhibition [2]: 0%

CC(C)[C@H](NC(=O)c1cc(-c2cnn3cc(-c4ccc(OCCN5CCCCC5)cc4)cnc23)cs1)C(F)(F)F
fold change (FC) [3]: 0.47
fold change (FC) [4]: 0.03

CNC(=O)c1ccccc1Oc1nc(Nc2cc(OC)c(OC)c(OC)c2)ncc1Br
inhibition [5]: 4%
